High-throughput results: PubChem BioAssay, The Scripps Research Institute Molecular Screening Center
TCR CD3 inh = inhibitors of human TCR-CD3 interaction | TAMRA-labeled TCR probe fluorescence, biochemical | inhibition, % at 9.4 µM | 360,000 tested, 0.37% active;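 note: recombinant mutant TCR 2C K166C tagged with TAMRA read by polarization; 0% = receptor in buffer alone and 100% = receptor with positive control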
HTRA1 inh = HTRA1 (human) protease inhibition; 340,000 tested, 0.5% active; AID 504803; recombinant HTRA1, FP-rhodamine activity-based probe, fluorescence polarization; Q92743; inhibition, % at 5.96 µM; in the data active = inhibition above about 36%;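 note: 0% = enzyme with DMSO and 100% = wells lacking enzyme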
Target sequence (Q92743 whole entry, looked up): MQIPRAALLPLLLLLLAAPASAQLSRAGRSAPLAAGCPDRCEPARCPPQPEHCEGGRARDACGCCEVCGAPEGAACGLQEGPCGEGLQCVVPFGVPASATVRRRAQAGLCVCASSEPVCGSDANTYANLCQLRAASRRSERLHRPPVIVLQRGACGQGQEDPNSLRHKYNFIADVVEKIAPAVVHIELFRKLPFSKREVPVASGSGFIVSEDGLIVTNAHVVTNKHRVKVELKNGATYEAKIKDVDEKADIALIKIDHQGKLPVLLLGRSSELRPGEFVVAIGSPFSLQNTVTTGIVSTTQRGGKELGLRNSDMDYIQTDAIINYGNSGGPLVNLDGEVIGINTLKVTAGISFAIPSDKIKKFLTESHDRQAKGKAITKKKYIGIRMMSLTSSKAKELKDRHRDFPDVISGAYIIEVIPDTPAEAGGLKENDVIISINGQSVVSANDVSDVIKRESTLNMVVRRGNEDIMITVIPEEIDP
ABHD4 inh = inhibits mouse alpha/beta hydrolase domain 4; Q8VD66; purified mABHD4, FP-Rh probe fluorescence polarization; inhibition, % at 8.92 µM; 370,000 tested, 0.54% active; AID 720543;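 active = inhibition exceeding the mean over every tested compound plus 3 SD, cut at about 30% in these data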;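 note: 0% = plate median of compound wells and 100% = S159A mutant with DMSO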
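Test system: mouse ABHD4 enzyme, wild type. Reagent: FP-Rh fluorescent activity-based probe, added after compound pre-incubation. Timing: pre-incubation 45 min, probe exposure 60 min, at 25 °C. Technique: FP readout, ex 525 nm / em 598 nm. Benchmarks: high control S159A mutant with DMSO, low control median of compound wells.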
SIAE inh = inhibitors of human sialic acid acetylesterase SIAE; SIAE FP-Rh probe binding, fluorescence polarization; 370,000 tested, 0.69% active; inhibition, % at 9.66 µM;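 active = inhibition above a cutoff: mean of compounds within the control limits plus 3 SD of those, cut at about 17% in these data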;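 note: 0% = plate median of compound wells and 100% = probe without SIAE protein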
DDE Tn6 FP inh = disrupts Tn6 cyclic peptide binding to fibrin D-Dimer-E complex; AID 720509; 370,000 tested, 0.21% active; Fibrin DD(E) TRITC-Tn6 fluorescence polarization displacement; inhibition, % at 8.3 µM;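 active = inhibition above a per-campaign cutoff: mean of compounds within control limits plus 3 SD, cut at about 15% in these data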;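 note: 0% = median of all compound wells on the plate and 100% = blocking peptide control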
Tn7 DDE FP = disrupts Tn7 cyclic peptide binding to fibrin D-Dimer-E complex; P02675; FP displacement of FITC-Tn7 peptide from fibrin DD(E); 0% = median of compound wells per plate; inhibition, % at 8.3 µM; 370,000 tested, 0.13% active; AID 720508;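 active = inhibition above the mean of compounds falling within the control limits plus 3 SD of them, cut at about 14% in these data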;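 note: 0% = plate median of compound wells and 100% = 10 µM Aha-Tn7 peptide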
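system = human fibrin DD(E) protein | quantity = DD(E) 2 µM final | medium = Tris/NaCl/CaCl2 buffer, pH 7.8 | also added = labelled Tn7 tracer, 0.1 µM | compound dosing = single point at 8.3 µM | timing = compound with protein 10 min, then 3 h after probe, room temperature | signal = FP measurement | benchmarks = Aha-Tn7 high control | repeats = one replicate per compound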
BSA probe FL = interferes with TAMRA-BSA probe, flagging TCR-CD3 hits. shares compounds with TCR CD3 inh. inhibition, % at 9.4 µM. TAMRA-labeled BSA probe fluorescence counterscreen. 1,200 tested, 10% active; in the data active = inhibition above about 23%;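 note: 0% = buffer low control and 100% = reference high control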
TCR-CD3 inh conf = TCR-CD3 interaction inhibition, confirmation | TAMRA-labeled TCR probe fluorescence binding assay | 1,200 tested, 48% active | shares compounds with TCR CD3 inh | inhibition, % at 9.4 µM
Tn7 DDE conf = DD(E)-Tn7 binding inhibition, FP confirmation. shares compounds with Tn7 DDE FP. FP displacement of TRITC-Tn7 peptide from DD(E); 0% set at plate's compound-well median. inhibition, % at 8.3 µM. 460 tested, 5% active. AID 720628;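 active = inhibition above the campaign cutoff, the mean of compounds within control limits plus 3 SD, cut at about 14% in these data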;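 note: 100% = median FP of high control wells holding Aha-Tn7 inhibitor peptide; displacers lower polarization since freed probe rises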
Tn7 DDE ctr = counter-screen for inhibitors of Tn7 peptide binding to fibrin DD(E). shares compounds with Tn7 DDE FP. TRITC-Tn7 probe displacement, fluorescence polarization. inhibition, % at 8.3 µM. 460 tested, 3% active. AID 720633;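 active = inhibition above the cutoff, the mean of compounds lying between the control bounds plus 3 SD of those compounds, cut at about 17% in these data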;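 note: 0% = median of compound sample wells and 100% = excess unlabeled Aha-Tn7 peptide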
The depositor's hits bear a star; · = no result shown. Sampled rows, rich in hits. Any-hit rate of the full collection: about 1.8%. Cut-off read from the data, not from the text of the source, unless noted: active = inhibition above about 19%; inactive = the rest.

SMILES	TCR CD3 inh	HTRA1 inh	ABHD4 inh	SIAE inh	DDE Tn6 FP inh	Tn7 DDE FP	BSA probe FL	TCR-CD3 inh conf	others
CCCCCCN1C[C@@H](O)[C@H](n2cc(-c3ccc(F)cc3)nn2)C[C@@H]1c1ccccc1	1.3	-17.8	-8.0	-0.3	-1.3	1.7	·	·
C[C@@H]1CN([C@H](C)CO)C(=O)c2cc(NC(=O)Nc3cccc4ccccc34)ccc2O[C@H]1CN(C)Cc1ccc(C(F)(F)F)cc1	24.8*	-51.4	-25.3	-66.5	1.9	5.2	-2.3	3.6
O=C(O)c1cc(Cl)ccc1-c1ccc(/C=C/c2cc(C(F)(F)F)[nH]c(=O)n2)o1	19.0*	2.2	-8.3	-4.8	2.2	-33.4	1.6	3.0
O=C(CSc1nnc(COc2ccccc2)n1-c1ccc(Cl)cc1)Nc1ccc(OCc2ccccc2)cc1	·	·	6.6	4.7	7.2	6.5	·	·
COc1ccc(C(=O)NCC(=O)N2CCN(c3ccc(F)cc3)CC2)cc1	-4.9	1.3	5.9	-3.1	8.2	0.3	·	·
O=C(c1cccc(Cl)c1)N1CCCc2ccccc21	28.5*	-2.2	-1.4	-3.4	-3.8	-5.4	28.0*	16.4
CC(=O)Nc1cc(-c2ccccc2N(C)C)cn2c(-c3ccc(S(C)(=O)=O)cc3)cnc12	30.9*	·	16.8	14.7	4.1	26.3*	6.1	14.5	Tn7 DDE conf=-5.2;Tn7 DDE ctr=-5.3
Cn1nccc1-c1ccc(C(=O)NCc2ccco2)c2occc12	-7.8	·	2.5	1.5	-3.1	4.2	·	·
O=C(N/N=C/c1ccc(O)c(Br)c1)c1cc2c(ccc3ccccc32)o1	-12.3	-3.9	-3.5	1.1	-3.3	-4.7	·	·
CC(=O)N1CCN(c2ccc(N3CCN(Cc4ccccc4)[C@@H](C)C3)c(C)c2)[C@@H](C)C1	4.5	·	-0.7	8.2	11.8	-2.0	·	·
Oc1ccccc1-c1csc(-c2ccccc2)n1	-6.1	-24.3	-14.2	-2.5	-4.5	-5.3	·	·
COc1cc(CN2C[C@@H](CO)O[C@@H](n3cnc4c(N5CCCC5)ncnc43)C2)cc(OC)c1OC	-2.7	·	4.7	5.9	-3.0	-4.0	·	·
O=C(OCC(=O)N1CCOCC1)c1cccc(S(=O)(=O)Nc2ccc(F)cc2)c1	39.1*	0.0	-9.4	1.9	-0.2	2.7	-0.2	-3.7
Cc1ccc(C)c(S(=O)(=O)N2CCN(c3nc(-c4cccnc4)nc4ccccc34)CC2)c1	3.1	-39.6	-0.4	-15.9	3.6	-1.2	·	·
CNc1nnc(Sc2ncccc2[N+](=O)[O-])s1	-0.8	-8.4	2.9	1.1	-2.2	-0.1	·	·
Cn1c(=O)c(C(=O)NNC(=O)c2cccc(Cl)c2)c(O)c2ccccc21	22.2*	0.2	0.8	2.1	2.9	0.4	-3.5	14.8
O=[N+]([O-])c1ccc(S(=O)(=O)N2CCC3(CC2)OCCN3S(=O)(=O)c2cccs2)cc1	-2.9	-11.5	-4.8	8.7	-7.5	-4.5	·	·
CC(=O)c1cccc(NC(=O)C(OC(=O)c2cccc(S(=O)(=O)N(C)c3ccccc3)c2)c2ccccc2)c1 (stereo not drawn)	31.0*	-57.7	-49.1	-25.7	-9.2	-2.5	12.3	31.8*
COC1(OC)C(/C=C/c2ccc(Cl)cc2)C(C#N)(C#N)C1(OC)OC (stereo not drawn)	20.9*	-11.0	2.4	-4.8	-1.0	8.0	-4.2	3.5
O=C1/C(=C\c2cccc([N+](=O)[O-])c2O)SC(=S)N1Cc1ccccc1	82.2*	9.4	-27.4	-6.2	-0.6	-5.7	-89.0	8.8
C=CCNC(=O)C1CC(=O)N(c2ccc(OCC(=O)Nc3ccc(C)cc3)cc2)C1 (stereo not drawn)	-3.5	-2.8	1.2	-4.1	-6.3	-2.3	·	·
COC1=C[C@H](C(=O)N[C@H]2CCCC[C@@H]2NC(C)=O)[C@H](C)[C@@H](c2ccccc2)CC1=O	·	·	-5.7	0.9	4.8	-3.3	·	·
OC[C@@H](O)C(O)[C@@H](O)CO (stereo partly drawn)	46.7*	·	7.4	-2.1	4.5	-0.9	1.2	0.4
C=CCNc1nc2cc(-c3cccc(Cl)c3)sc2c(=O)n1C	-4.7	·	-11.2	-19.4	-0.4	-0.7	·	·
O=C(CCC(=O)N/N=C/c1cc(Cl)cc(Cl)c1O)NCc1ccccc1	20.7*	14.7	6.5	7.0	5.7	2.4	10.9	23.1*
SMILES	TCR CD3 inh	HTRA1 inh	ABHD4 inh	SIAE inh	DDE Tn6 FP inh	Tn7 DDE FP	BSA probe FL	TCR-CD3 inh conf	others
Oc1ccc(C(=S)N2CCCC2)cc1	-2.2	1.8	-5.2	-2.2	1.1	1.6	·	·
O=c1cc(-c2ccccc2)oc2cc(O)ccc12	-2.8	-6.6	-16.3	9.4	-0.9	-0.5	·	·
O=C(COC(=O)c1ccc(OC(F)F)cc1)Nc1cccc(S(=O)(=O)NC2=NCCC2)c1	40.0*	7.5	3.9	1.4	-1.7	13.3	3.5	-1.0
COc1ccc(-c2cnnn2-c2ccc(NC(=O)c3ccc(S(=O)(=O)N4CCCCC4)cc3)cc2)cc1OC	19.5*	-53.5	-77.5	-81.6	9.6	-2.0	6.9	22.8*
O=C(COC(=O)c1cc(-c2cccs2)nn1-c1ccccc1)Nc1cccc([N+](=O)[O-])c1	26.0*	2.7	-6.3	-2.7	-1.6	-2.6	2.8	0.8
C/C(=N\OCc1nc2ccccc2c(=O)n1/N=C/c1cc(C)cc([N+](=O)[O-])c1O)c1ccccc1	39.1*	-0.2	8.5	10.9	-2.3	-8.6	-5.7	49.8*
